# Results reported in ChEMBL document CHEMBL5724801, “EUbOPEN Chemogenomics Library - Multiplex” (2024).
# “And” between values parts separate entries of the source, which are not always exact repeats. Identical values can stand only once.
# Columns and labels:
# Assay type in all cases: toxicity, cell-based
# [1] = system: U2OS; test: Multiplex assay against U2OS; details: human
# Method in brief: (§1)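 Cells were classed with CellPathfinder machine-learning gating, first as Hoechst high-intensity objects or normal cells, then (normal cells) as healthy, pyknosed or fragmented nuclei, and finally (pyknosed cells) as mitotic or apoptotic. Staining of live cells at seeding used Hoechst33342, BioTracker Green Microtubule Cytoskeleton Dye, MitoTracker Red and Annexin V Alexa Fluor 680, with imaging on a CQ1 microscope at 37°C and 5% CO2 after compound addition. Tubulin, mitochondrial-mass and membrane-permeability phenotypes are per cents of healthy-nucleus cells.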
# [2] = system: Fibroblast; test: Multiplex assay against human fibroblast; method in brief: as §1
# [3] = system: HEK-293T; test: Multiplex assay against HEK293T; details: human; method in brief: as §1
# [4] = 12 h, 1 µM, compound concentration 1 uM
# [5] = 12 h, 10 µM, compound concentration 10 uM
# [6] = 24 h, 1 µM, compound concentration 1 uM
# [7] = 24 h, 10 µM, compound concentration 10 uM
# [8] = 48 h, 1 µM, compound concentration 1 uM
# [9] = 48 h, 10 µM, compound concentration 10 uM
structure (smiles),measurement,setting,value
C[C@H](NC(=O)c1c(C(F)F)nn(C)c1Oc1cccc(C(F)(F)F)c1)c1ccc(C(=O)O)cc1 [PALUPIPRANT],Population Apoptotic (%),[1]; [4],60% and 91%
same,Population Fragmented Nuclei (%),[1]; [4],27% and 12%
same,Population Healthy Nuclei (%),[1]; [4],63% and 78%
same,Population Hoechst High Intensity Objects (%),[1]; [4],3% and 0%
same,Population Membrane Permeable-Phenotype (%),[1]; [4],4%
same,Population Mitochondria Different-Phenotype (%),[1]; [4],1% and 0%
same,Population Normal (%),[1]; [4],96% and 99%
same,Population Pyknosed Nuclei (%),[1]; [4],8% and 9%
same,Population Tubulin-Different-Phenotype (%),[1]; [4],1% and 2%
same,Total Cell Count,[1]; [4],266 and 132
same,Population Apoptotic (%),[1]; [5],83% and 100%
same,Population Fragmented Nuclei (%),[1]; [5],28% and 13%
same,Population Healthy Nuclei (%),[1]; [5],62% and 77%
same,Population Hoechst High Intensity Objects (%),[1]; [5],3%
same,Population Membrane Permeable-Phenotype (%),[1]; [5],7% and 5%
same,Population Mitochondria Different-Phenotype (%),[1]; [5],4% and 2%
same,Population Mitotic Cells (%),[1]; [5],16% and 0%
same,Population Normal (%),[1]; [5],96%
same,Population Pyknosed Nuclei (%),[1]; [5],8%
same,Population Tubulin-Different-Phenotype (%),[1]; [5],5% and 2%
same,Total Cell Count,[1]; [5],293 and 117
same,Population Apoptotic (%),[1]; [6],87% and 94%
same,Population Fragmented Nuclei (%),[1]; [6],20% and 14%
same,Population Healthy Nuclei (%),[1]; [6],72% and 73%
same,Population Hoechst High Intensity Objects (%),[1]; [6],2% and 1%
same,Population Membrane Permeable-Phenotype (%),[1]; [6],4% and 5%
same,Population Mitochondria Different-Phenotype (%),[1]; [6],1% and 0%
same,Population Mitotic Cells (%),[1]; [6],12% and 5%
same,Population Normal (%),[1]; [6],97% and 98%
same,Population Pyknosed Nuclei (%),[1]; [6],7% and 11%
same,Population Tubulin-Different-Phenotype (%),[1]; [6],3% and 5%
same,Total Cell Count,[1]; [6],316 and 147
same,Population Apoptotic (%),[1]; [7],91%
same,Population Fragmented Nuclei (%),[1]; [7],18% and 13%
same,Population Healthy Nuclei (%),[1]; [7],74% and 77%
same,Population Hoechst High Intensity Objects (%),[1]; [7],2%
same,Population Membrane Permeable-Phenotype (%),[1]; [7],5%
same,Population Mitochondria Different-Phenotype (%),[1]; [7],3% and 1%
same,Population Mitotic Cells (%),[1]; [7],8%
same,Population Normal (%),[1]; [7],97%
same,Population Pyknosed Nuclei (%),[1]; [7],7% and 8%
same,Population Tubulin-Different-Phenotype (%),[1]; [7],1% and 0%
same,Total Cell Count,[1]; [7],339 and 139
same,Population Apoptotic (%),[1]; [8],82% and 92%
same,Population Fragmented Nuclei (%),[1]; [8],15%
same,Population Healthy Nuclei (%),[1]; [8],73% and 70%
same,Population Hoechst High Intensity Objects (%),[1]; [8],2% and 0%
same,Population Membrane Permeable-Phenotype (%),[1]; [8],3%
same,Population Mitochondria Different-Phenotype (%),[1]; [8],1% and 0%
same,Population Mitotic Cells (%),[1]; [8],17% and 7%
same,Population Normal (%),[1]; [8],97% and 99%
same,Population Pyknosed Nuclei (%),[1]; [8],11% and 13%
same,Population Tubulin-Different-Phenotype (%),[1]; [8],1% and 2%
same,Total Cell Count,[1]; [8],426 and 207
same,Population Apoptotic (%),[1]; [9],91% and 85%
same,Population Fragmented Nuclei (%),[1]; [9],18% and 14%
same,Population Healthy Nuclei (%),[1]; [9],73% and 79%
same,Population Hoechst High Intensity Objects (%),[1]; [9],2% and 1%
same,Population Membrane Permeable-Phenotype (%),[1]; [9],5% and 1%
same,Population Mitochondria Different-Phenotype (%),[1]; [9],3% and 1%
same,Population Mitotic Cells (%),[1]; [9],8% and 14%
same,Population Normal (%),[1]; [9],97% and 98%
same,Population Pyknosed Nuclei (%),[1]; [9],7% and 6%
same,Population Tubulin-Different-Phenotype (%),[1]; [9],3% and 0%
same,Total Cell Count,[1]; [9],463 and 223
same,Population Apoptotic (%),[2]; [4],26% and 24%
same,Population Fragmented Nuclei (%),[2]; [4],29% and 23%
same,Population Healthy Nuclei (%),[2]; [4],57% and 52%
same,Population Hoechst High Intensity Objects (%),[2]; [4],5% and 6%
same,Population Membrane Permeable-Phenotype (%),[2]; [4],0% and 11%
same,Population Mitochondria Different-Phenotype (%),[2]; [4],4% and 6%
same,Population Mitotic Cells (%),[2]; [4],73% and 75%
same,Population Normal (%),[2]; [4],94% and 93%
same,Population Pyknosed Nuclei (%),[2]; [4],12% and 23%
same,Population Tubulin-Different-Phenotype (%),[2]; [4],23% and 55%
same,Total Cell Count,[2]; [4],187 and 148
same,Population Apoptotic (%),[2]; [5],45% and 35%
same,Population Healthy Nuclei (%),[2]; [5],70% and 35%
same,Population Mitochondria Different-Phenotype (%),[2]; [5],6% and 13%
same,Population Mitotic Cells (%),[2]; [5],55% and 64%
same,Population Normal (%),[2]; [5],97% and 85%
same,Population Pyknosed Nuclei (%),[2]; [5],16% and 22%
same,Population Tubulin-Different-Phenotype (%),[2]; [5],45% and 60%
same,Total Cell Count,[2]; [5],126 and 149
same,Population Apoptotic (%),[2]; [6],40% and 42%
same,Population Fragmented Nuclei (%),[2]; [6],32% and 26%
same,Population Healthy Nuclei (%),[2]; [6],58% and 53%
same,Population Hoechst High Intensity Objects (%),[2]; [6],5% and 7%
same,Population Membrane Permeable-Phenotype (%),[2]; [6],1% and 8%
same,Population Mitochondria Different-Phenotype (%),[2]; [6],4% and 5%
same,Population Mitotic Cells (%),[2]; [6],60% and 57%
same,Population Normal (%),[2]; [6],94% and 92%
same,Population Pyknosed Nuclei (%),[2]; [6],8% and 20%
same,Total Cell Count,[2]; [6],178 and 141
same,Population Apoptotic (%),[2]; [7],60% and 38%
same,Population Fragmented Nuclei (%),[2]; [7],18% and 40%
same,Population Healthy Nuclei (%),[2]; [7],62% and 42%
same,Population Hoechst High Intensity Objects (%),[2]; [7],5% and 10%
same,Population Mitochondria Different-Phenotype (%),[2]; [7],7% and 3%
same,Population Mitotic Cells (%),[2]; [7],39% and 61%
same,Population Normal (%),[2]; [7],94% and 89%
same,Population Pyknosed Nuclei (%),[2]; [7],18% and 17%
same,Population Tubulin-Different-Phenotype (%),[2]; [7],35% and 51%
same,Total Cell Count,[2]; [7],131 and 138
same,Population Apoptotic (%),[2]; [8],53%
same,Population Fragmented Nuclei (%),[2]; [8],34% and 30%
same,Population Healthy Nuclei (%),[2]; [8],57% and 50%
same,Population Hoechst High Intensity Objects (%),[2]; [8],11% and 3%
same,Population Membrane Permeable-Phenotype (%),[2]; [8],0% and 4%
same,Population Mitochondria Different-Phenotype (%),[2]; [8],4%
same,Population Mitotic Cells (%),[2]; [8],46%
same,Population Normal (%),[2]; [8],88% and 96%
same,Population Pyknosed Nuclei (%),[2]; [8],7% and 19%
same,Population Tubulin-Different-Phenotype (%),[2]; [8],29% and 53%
same,Total Cell Count,[2]; [8],184 and 147
same,Population Apoptotic (%),[2]; [9],73% and 60%
same,Population Fragmented Nuclei (%),[2]; [9],20% and 45%
same,Population Healthy Nuclei (%),[2]; [9],60% and 45%
same,Population Hoechst High Intensity Objects (%),[2]; [9],4% and 13%
same,Population Membrane Permeable-Phenotype (%),[2]; [9],1% and 10%
same,Population Mitochondria Different-Phenotype (%),[2]; [9],8% and 6%
same,Population Mitotic Cells (%),[2]; [9],26% and 40%
same,Population Normal (%),[2]; [9],95% and 86%
same,Population Pyknosed Nuclei (%),[2]; [9],18% and 9%
same,Population Tubulin-Different-Phenotype (%),[2]; [9],46% and 50%
same,Total Cell Count,[2]; [9],130 and 122
same,Population Apoptotic (%),[3]; [4],40% and 27%
same,Population Fragmented Nuclei (%),[3]; [4],6%
same,Population Healthy Nuclei (%),[3]; [4],80% and 83%
same,Population Hoechst High Intensity Objects (%),[3]; [4],7% and 5%
same,Population Membrane Permeable-Phenotype (%),[3]; [4],0%
same,Population Mitochondria Different-Phenotype (%),[3]; [4],44% and 60%
same,Population Mitotic Cells (%),[3]; [4],59% and 72%
same,Population Normal (%),[3]; [4],92% and 94%
same,Population Pyknosed Nuclei (%),[3]; [4],13% and 10%
same,Population Tubulin-Different-Phenotype (%),[3]; [4],28%
same,Total Cell Count,[3]; [4],407 and 475
same,Population Apoptotic (%),[3]; [5],38% and 60%
same,Population Fragmented Nuclei (%),[3]; [5],7% and 5%
same,Population Healthy Nuclei (%),[3]; [5],76% and 77%
same,Population Hoechst High Intensity Objects (%),[3]; [5],7% and 10%
same,Population Membrane Permeable-Phenotype (%),[3]; [5],0%
same,Population Mitochondria Different-Phenotype (%),[3]; [5],55% and 68%
same,Population Mitotic Cells (%),[3]; [5],61% and 40%
same,Population Normal (%),[3]; [5],92% and 89%
same,Population Pyknosed Nuclei (%),[3]; [5],16% and 17%
same,Population Tubulin-Different-Phenotype (%),[3]; [5],40% and 27%
same,Total Cell Count,[3]; [5],371 and 293
same,Population Apoptotic (%),[3]; [6],36% and 46%
same,Population Fragmented Nuclei (%),[3]; [6],9% and 7%
same,Population Healthy Nuclei (%),[3]; [6],80% and 83%
same,Population Hoechst High Intensity Objects (%),[3]; [6],5% and 4%
same,Population Membrane Permeable-Phenotype (%),[3]; [6],1% and 0%
same,Population Mitochondria Different-Phenotype (%),[3]; [6],27% and 35%
same,Population Mitotic Cells (%),[3]; [6],63% and 53%
same,Population Normal (%),[3]; [6],94% and 95%
same,Population Pyknosed Nuclei (%),[3]; [6],10% and 9%
same,Population Tubulin-Different-Phenotype (%),[3]; [6],18% and 19%
same,Total Cell Count,[3]; [6],527 and 604
same,Population Apoptotic (%),[3]; [7],26% and 55%
same,Population Fragmented Nuclei (%),[3]; [7],9% and 7%
same,Population Healthy Nuclei (%),[3]; [7],74% and 79%
same,Population Hoechst High Intensity Objects (%),[3]; [7],3% and 7%
same,Population Membrane Permeable-Phenotype (%),[3]; [7],0%
same,Population Mitochondria Different-Phenotype (%),[3]; [7],46% and 52%
same,Population Mitotic Cells (%),[3]; [7],73% and 44%
same,Population Normal (%),[3]; [7],96% and 92%
same,Population Pyknosed Nuclei (%),[3]; [7],16% and 13%
same,Population Tubulin-Different-Phenotype (%),[3]; [7],29% and 19%
same,Total Cell Count,[3]; [7],465 and 353
same,Population Apoptotic (%),[3]; [8],25% and 21%
same,Population Fragmented Nuclei (%),[3]; [8],13% and 14%
same,Population Healthy Nuclei (%),[3]; [8],79% and 78%
same,Population Hoechst High Intensity Objects (%),[3]; [8],2% and 4%
same,Population Membrane Permeable-Phenotype (%),[3]; [8],1% and 0%
same,Population Mitochondria Different-Phenotype (%),[3]; [8],17% and 18%
same,Population Mitotic Cells (%),[3]; [8],75% and 78%
same,Population Normal (%),[3]; [8],97% and 95%
same,Population Pyknosed Nuclei (%),[3]; [8],7% and 6%
same,Population Tubulin-Different-Phenotype (%),[3]; [8],13% and 9%
same,Total Cell Count,[3]; [8],916 and 867
same,Population Apoptotic (%),[3]; [9],29% and 28%
same,Population Fragmented Nuclei (%),[3]; [9],18% and 15%
same,Population Healthy Nuclei (%),[3]; [9],75% and 77%
same,Population Hoechst High Intensity Objects (%),[3]; [9],1% and 3%
same,Population Membrane Permeable-Phenotype (%),[3]; [9],1% and 0%
same,Population Mitochondria Different-Phenotype (%),[3]; [9],24% and 28%
same,Population Mitotic Cells (%),[3]; [9],70% and 71%
same,Population Normal (%),[3]; [9],98% and 96%
same,Population Pyknosed Nuclei (%),[3]; [9],6%
same,Population Tubulin-Different-Phenotype (%),[3]; [9],16% and 17%
same,Total Cell Count,[3]; [9],821 and 554
